ChEMBL document CHEMBL3272115, “Synthesis and microbiological activities of beta-(1-chloro-2-naphthyl) alanine and beta-(1-bromo-2-naphthyl) alanine” (1976)
In brackets after ≈: the same amount, converted by molar mass. Activity calls are given as the source filed them. The calls are words filed in the database; no cut-off is given here.

Experiments:
[1] = Antimicrobial activity against Leuconostoc dextranicum ATCC 8086 after 18 hrs by spectrophotometry; type: functional, Leuconostoc mesenteroides subsp. dextranicum; conditions: Leuconostoc mesenteroides, ATCC 8086, 18 h
Procedure, shortened: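 Basal lactic-acid-bacteria medium with 0.2 µg/ml calcium pantothenate and 0.02 µg/ml pantethine; Phe and Tyr omitted, Trp at 3 µg/ml; phosphate raised fourfold and 100 µg/ml glutamine added. Aqueous stock (1 mg/ml) serially diluted, up to 200 µg/ml. Incubated at 30° for 18 h. Turbidity read at 625 nm against an uninoculated blank. MIC from at least six repeats.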

[2] = test system: Lactiplantibacillus plantarum; test: Antimicrobial activity against Lactobacillus plantarum ATCC 8014 after 18 hrs by spectrophotometry in presence of 40 ug/ml each of phenylalanine,tyrosine and tryptophan; type: functional
[3] = test system: Leuconostoc mesenteroides subsp. dextranicum; test: (§1) Antimicrobial activity against Leuconostoc dextranicum ATCC 8086 after 18 hrs by spectrophotometry in presence of 40 ug/ml each of phenylalanine,tyrosine and tryptophan; type: functional
Escherichia coli = test: Antimicrobial activity against Escherichia coli ATCC 9723 after 16 hrs by spectrophotometry; type: functional; conditions: ATCC 9723, 16 h
Procedure, shortened: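 Stock of 10 mg in 10 ml sterile water (slight warming), serially diluted into autoclaved medium tubes, tested up to 200 µg/ml. Incubated at 37° for 16 h after inoculation. Turbidity read at 625 nm against an uninoculated medium blank. MIC taken as the minimum inhibitory concentration, with controls and at least six repeat assays.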

[4] = test system: Lactiplantibacillus plantarum; test: Antimicrobial activity against Lactobacillus plantarum ATCC 8014 after 18 hrs by spectrophotometry; type: functional; conditions: ATCC 8014, 18 h
Procedure, shortened: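 Basal lactic-acid-bacteria medium with 0.2 µg/ml calcium pantothenate and 0.02 µg/ml pantethine; phenylalanine and tyrosine omitted, and tryptophan lowered to 3 µg/ml; for this strain, Phe and Tyr at 1 µg/ml. Aqueous stock (1 mg/ml) serially diluted, up to 200 µg/ml. Incubated at 30° for 18 h. Absorbance read at 625 nm versus an uninoculated blank. MIC from at least six repeats.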

[5] = as §1; type: functional, Leuconostoc mesenteroides subsp. dextranicum; conditions: Leuconostoc mesenteroides, ATCC 8086, 18 h

Structure (SMILES) | MIC [1] | MIC [2] | MIC [3] | MIC (Escherichia coli) | MIC [4] | MIC ([2]; ATCC 8014, 18 h) | MIC [5]
NC(Cc1ccc2ccccc2c1Br)C(=O)O (racemic) | 200 µg/mL (≈ 680 µM) | Active | Active | 200 µg/mL (≈ 680 µM) | 200 µg/mL (≈ 680 µM) |  | 
NC(Cc1cccc2ccccc12)C(=O)O (stereo not drawn) | 200 µg/mL (≈ 929 µM) | Active | Active | > 200 µg/mL | 200 µg/mL (≈ 929 µM) |  | 
NC(Cc1ccc(O)cc1Cl)C(=O)O (stereo not drawn) | 6 µg/mL (≈ 27.8 µM) |  |  | 2 µg/mL (≈ 9.27 µM) | 0.6 µg/mL (≈ 2.78 µM) | 200 µg/mL | 200 µg/mL
NC(Cc1ccc2ccccc2c1Cl)C(=O)O (racemic) | 20 µg/mL (≈ 80.1 µM) | Active | Active | > 200 µg/mL | 20 µg/mL (≈ 80.1 µM) |  | 
NC(Cc1ccc2ccccc2c1)C(=O)O (stereo not drawn) | > 200 µg/mL |  |  | > 200 µg/mL | > 200 µg/mL |  | 
